DENV2 CPE: inhibitors of DENV2 cytopathic effect, primary screen, cell-based, plate reader, single concentration; DENV2-infected cells, cytopathic effect rescue; CPE inhibition, % at 9.99 µM; hit rate 1.7% among 350,000; in the data active = CPE inhibition above about 20%, passing the limit was not always enough; tested in BHK-21 cells;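 note: 0% = median of neutral control wells and 100% = median of positive control wells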
PGC1a acetyl inh: inhibitors of PGC1a acetylation signal, primary screen, cell-based, U2OS, AlphaScreen, inhibitor mode. hit rate 0.17% among 350,000. AlphaScreen anti-acetyl-lysine; with virally co-expressed GCN5 acetyltransferase. inhibition, % at 15.6 µM;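 active = every replicate shows inhibition of at least 40%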;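 note: 0% = neutral control wells and 100% = positive control wells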
S100A4 inh HTS: inhibitors of S100A4-myosin IIA peptide binding, primary screen, biochemical, fluorescence polarization, TAMRA-MyoIIA peptide; Protein S100-A4 (Homo sapiens), P26447; inhibition, % at 10.7 µM; hit rate 0.14% among 360,000; AID 652163, 2013;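 active = mean inhibition of at least 70% across replicates, with every replicate also reaching that level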
Target sequence (P26447 whole entry, looked up): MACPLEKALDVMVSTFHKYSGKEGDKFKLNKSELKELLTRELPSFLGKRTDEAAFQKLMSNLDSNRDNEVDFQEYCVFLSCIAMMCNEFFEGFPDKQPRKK
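incubation = readout 5 min after mixing, signal stable up to 60 min | system = S100A4 monomer protein | buffer or medium = HEPES pH 7.2 with CaCl2, KCl, NaCl, DTT, Triton | benchmarks = neutral control DMSO, positive control TFP | also added = fluorescent myosin IIA peptide, 5 nM | compound dosing = one concentration per compound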
SIRT5 block: SIRT5 desuccinylase inhibitors, primary screen, biochemical, fluorescence imaging, single point, set 5; AID 652115, 2013; NAD-dependent protein deacylase sirtuin-5, mitochondrial (Homo sapiens), Q9NXA8; hit rate 1.1% among 330,000; Purified SirT5, succinyl-peptide AMC, trypsin-coupled fluorescence; inhibition, % at 15 µM; in the data active = inhibition above about 15%
Target sequence (Q9NXA8 whole entry, looked up): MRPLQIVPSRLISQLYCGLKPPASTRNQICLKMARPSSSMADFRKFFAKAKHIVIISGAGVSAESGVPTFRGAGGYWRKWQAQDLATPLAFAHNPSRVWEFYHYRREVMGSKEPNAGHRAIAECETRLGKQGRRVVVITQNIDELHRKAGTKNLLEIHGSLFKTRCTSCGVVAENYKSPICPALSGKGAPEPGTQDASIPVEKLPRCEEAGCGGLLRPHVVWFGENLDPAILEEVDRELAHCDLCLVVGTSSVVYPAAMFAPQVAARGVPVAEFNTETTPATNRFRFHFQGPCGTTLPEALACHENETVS
Statin myotox sup: suppressors of statin myotoxicity in C2C12 myotubes, primary screen, cell-based, single point, plate reader | AID 602340, 2012 | hit rate 0.78% among 330,000 | C2C12 myotubes + simvastatin, ATP luminescence, 48 h; scaled: DMSO 0, geranylgeraniol control 100 | rescue of ATP level, % at 7.49 µM;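 active = mean ATP rescue above about 67%, or every replicate alone reaching that limit, limit read from the data, passing the limit was not always enough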;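 note: myotubes were challenged with 10 µM simvastatin during compound exposure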
* marks the source's active call; other numbers are inactive results; ? = inconclusive; . = no result shown. Most compounds without a hit are left out; they make up all but 2.9% or so of the library.

SMILES	DENV2 CPE	PGC1a acetyl inh	S100A4 inh HTS	SIRT5 block	Statin myotox sup
COC[C@@]12C[C@H]3C(=O)N(Cc4ccccc4)C(=O)[C@H]3[C@@H](CO1)/C2=C\c1ccccc1	1	3	-3	-2	.
COc1ccc(S(=O)(=O)Nc2ccc3c(c2)C(=O)N([C@@H](C)CO)C[C@@H](C)[C@H](CN(C)C(=O)CCCN(C)C)OCCCC[C@@H](C)O3)cc1	31*	-4	-5	-2	4
CC(C)CCCCCCCCCCCCC(=O)NCC(=O)NC1C(O)C(O)C(Nc2ncnc3nc[nH]c23)OC1C(O)CO (stereo unspecified)	.	96*	.	.	.
C[C@@H]1CN([C@@H](C)CO)C(=O)c2cc(C3=CCCC3)cnc2O[C@H]1CN(C)C(=O)Nc1ccc(C(F)(F)F)cc1	11	12	-5	4	6
C[C@@H]1CN([C@@H](C)CO)C(=O)CCCn2cc(nn2)CO[C@H]1CN(C)C(=O)c1ccncc1	5	9	-6	-3	4
CCn1cc([N+](=O)[O-])c(C(=O)NCc2ccc3c(c2)OCO3)n1	-1	42*	1	0	2
C[C@@H]1CN([C@H](C)CO)C(=O)c2cccc(NC(=O)c3cnccn3)c2O[C@H]1CN(C)C(=O)Nc1ccc2c(c1)OCO2	-3	-14	?	-2	-26
O=c1[nH]c2ccc(S(=O)(=O)N3CCCCC3)cc2[nH]1	9	-4	17	0	8
N#C[C@@H]1[C@H](c2ccccc2C2=CCCCC2)[C@H](CO)N1C(=O)CN1CCOCC1	6	-3	1	-1	.
CCOc1cccc(C2C(C(=O)c3ccc(C)o3)=C(O)C(=O)N2Cc2ccncc2)c1 (stereo unspecified)	.	0	.	.	.
O=C(C[C@@H]1CC[C@@H]2[C@H](COC[C@H](O)CN2C(=O)c2ccccc2)O1)N1CCOCC1	-5	0	15	-1	-13
O=C(Nc1ccc(C(F)(F)F)cc1)N[C@@H]1CC[C@H](CCn2cc(C3(O)CCCC3)nn2)O[C@@H]1CO	-2	22	20	18*	-16
C[C@@H]1CN([C@@H](C)CO)C(=O)Cc2cc(N(C)C)ccc2O[C@@H]1CN(C)Cc1ccc(Oc2ccccc2)cc1	2	3	18	-2	28
Cc1ccc(Cc2c(-c3ccc(C)cc3)nc3ccc(Cl)cn23)cc1	25*	.	-9	2	43
Fc1ccc(C(c2nnnn2C2CCCC2)N2CCN(Cc3ccccc3)CC2)cc1 (stereo unspecified)	.	-14	.	.	137*
CCCCCCN(C(=O)CCCCCN1C(=O)NC(c2ccc(-c3ccccc3)cc2)C(C(=O)OCc2ccccc2)=C1C)C(C(=O)NCCCC)c1ccccn1 (stereo unspecified)	23*	.	-2	.	.
CCc1cc(-c2[nH]ncc2-c2ccc3c(c2)OCO3)c(O)cc1O	.	35	10	.	45
Cc1ccccc1S(=O)(=O)N1C[C@@H](O)COC[C@H]2O[C@H](CC(=O)N3CCC(Cc4ccccc4)CC3)CC[C@@H]21	68*	0	26	-1	11
O=C(NCC12CC3CC(CC(C3)C1)C2)c1nn2c(c1Cl)NC(c1ccco1)CC2C(F)(F)F (stereo unspecified)	.	1	.	.	137*
CN1C(=O)c2cc(NC(=O)c3ccc4c(c3)OCO4)ccc2OC[C@H]2O[C@H](CC(=O)O)CC[C@@H]21	?	2	0	0	-32
O=C(O)C[C@@H]1CC[C@H](NC(=O)Nc2cc(F)ccc2F)[C@@H](CO)O1	4	5	-7	1	3
CC(=O)N1c2ccc(S(=O)(=O)NCCC(=O)NC3CCC(C)CC3)cc2CC1C (stereo unspecified)	-5	-6	20	44*	-1
C[C@@H]1CN([C@@H](C)CO)S(=O)(=O)c2ccc(-c3ccccc3)cc2O[C@@H]1CN(C)C(=O)c1ccc2c(c1)OCO2	1	-7	-1	16*	-8
O=C(Cc1ccccn1)NCC[C@H]1CC[C@@H](NC(=O)Nc2ccc(F)cc2)[C@H](CO)O1	-13	0	3	-1	-4
C[C@@H]1CN([C@H](C)CO)S(=O)(=O)c2ccc(C#Cc3cccc(F)c3)cc2O[C@@H]1CN(C)S(=O)(=O)c1ccccc1F	-4	4	1	18*	15
